ChEMBL document CHEMBL1138754, “Synthesis of taxoids with improved cytotoxicity and solubility for use in tumor-specific delivery” (J Med Chem, 2004)
≈ marks a conversion by molar mass, not a printed value.

Tests used:
MCF7 [1] = test: In vitro inhibitory concentration that inhibits 50% of the growth of MCF-7 human breast cell carcinoma cell line after 72 hr of drug exposure.; assay type: functional, cell-based; conditions: MCF7, 72 h
A549 [2] = test: In vitro inhibitory concentration that inhibits 50% of the growth of A549 non small cell lung carcinoma cell line after 72 hr of drug exposure.; assay type: functional, cell-based; conditions: Homo sapiens, A549, 72 h
[3] = Solubility in 10% DMSO(expressed as mean of 3 determinations); assay type: physicochemical; conditions: read-out: S
Summary of the method: (§1)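 200 μg of taxane was dissolved in 50 µL of organic solvent (DMA, DMSO or ethanol), then diluted to 500 µL (10% organic) with conjugation buffer: 0.1 M potassium phosphate, 1 mM EDTA, pH 6.5. The mixture was vortexed and centrifuged, and the taxane concentration in the supernatant was measured spectrophotometrically.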

[4] = Solubility in 10% DMA (expressed as mean of 3 determinations); assay type: physicochemical; conditions: read-out: S; summary of the method: as §1
[5] = Solubility in 10% Ethanol (expressed as mean of 3 determinations); assay type: physicochemical; conditions: read-out: S; summary of the method: as §1
MDR = test: Inhibitory concentration that inhibits 50% of the growth of LGM MDR human breast cell carcinoma cell line after 72 hr of drug exposure.; assay type: functional, cell-based
[6] = Inhibitory concentration that inhibits 50% of the growth of Namalwa Burkitts lymphoma cell carcinoma cell line after 72 hr of drug exposure.; assay type: functional, cell-based; conditions: Homo sapiens
Breast carcinoma cell = test: Inhibitory concentration that inhibits 50% of the growth of LCC6/P9 human breast cell carcinoma cell line after 72 hr of drug exposure.; assay type: functional, cell-based
[7] = Inhibitory concentration that inhibits 50% of the growth of Namalwa MDR Burkitts lymphoma MDR cell carcinoma cell line after 72 hr of drug exposure.; assay type: functional, cell-based; conditions: Homo sapiens
[8] = Solubility in 10% DMA(expressed as mean of 3 determinations); assay type: physicochemical; conditions: read-out: S; summary of the method: as §1
NCI/ADR-RES = test: Inhibitory concentration that inhibits 50% of the growth of NCI ADR RES human […] cell carcinoma cell line after 72 h of drug exposure.; assay type: functional, cell-based
MCF7 [9] = test: Inhibitory concentration that inhibits 50% of the growth of MCF-7 human breast cell carcinoma cell line after 72 hr of drug exposure. (Table 3); assay type: functional, cell-based; conditions: MCF7, 72 h
A549 [10] = test: In vitro inhibitory concentration that inhibits 50% of the growth of A549 non small cell lung carcinoma cell line after 72 hr of drug exposure. (IC50 based on 2 separate determinations); assay type: functional; conditions: Homo sapiens, A549, 72 h
MCF7 [11] = test: In vitro inhibitory concentration that inhibits 50% of the growth of MCF-7 human breast cell carcinoma cell line after 72 hr of drug exposure. (IC50 based on 2 separate determinations); assay type: functional; conditions: MCF7, 72 h
[12] = Solubility in 10% DMSO (expressed as mean of 3 determinations); assay type: physicochemical; conditions: read-out: S; summary of the method: as §1

Structure (SMILES): COc1ccc(OC)c(C(=O)O[C@H]2C3[C@](C)(C(=O)[C@H](O)C4=C(C)[C@@H](OC(=O)[C@H](O)[C@H](C=C(C)C)NC(=O)OC(C)(C)C)C[C@]2(O)C4(C)C)C(OC(=O)CCSSC)C[C@H]2OC[C@@]32OC(C)=O)c1 (stereo partly specified)
- IC50 (MCF7 [1]): 70 pM
- IC50 (A549 [2]): 130 pM
- solubility [3]: 4 µg/mL (≈ 4.08 µM)
- solubility [4]: 10 µg/mL (≈ 10.2 µM)
- solubility [5]: 2 µg/mL (≈ 2.04 µM)

Structure (SMILES): COc1ccc(OC)c(C(=O)O[C@H]2C3[C@](C)(C(=O)[C@H](OC(=O)CCSSC)C4=C(C)[C@@H](OC(=O)[C@H](O)[C@H](C=C(C)C)NC(=O)OC(C)(C)C)C[C@]2(O)C4(C)C)C(O)C[C@H]2OC[C@@]32OC(C)=O)c1 (stereo partly specified)
- IC50 (MCF7 [1]): 50 pM
- IC50 (A549 [2]): 90 pM
- IC50 (MDR): 4000 pM
- solubility [3]: 14 µg/mL (≈ 14.3 µM)
- IC50 [6]: 530 pM
- IC50 (Breast carcinoma cell): 1000 pM
- IC50 [7]: 650 pM
- solubility [5]: 10 µg/mL (≈ 10.2 µM)
- solubility [8]: 8 µg/mL (≈ 8.16 µM)
- IC50 (NCI/ADR-RES): 15000 pM
- IC50 (MCF7 [9]): 400 pM

Structure (SMILES): CSSCCC(=O)O[C@H]1C(=O)[C@]2(C)C(O)C[C@H]3OC[C@@]3(OC(C)=O)C2[C@H](OC(=O)c2ccccc2)[C@]2(O)C[C@H](OC(=O)[C@H](O)[C@H](C=C(C)C)NC(=O)OC(C)(C)C)C(C)=C1C2(C)C (stereo partly specified)
- IC50 (MCF7 [1]): 1000 pM
- IC50 (A549 [2]): 800 pM

Structure (SMILES): COc1ccc(OC)c(C(=O)O[C@H]2C3[C@](C)(C(=O)[C@H](OC(=O)CCOCCOCCOCCOCCSSC)C4=C(C)[C@@H](OC(=O)[C@H](O)[C@H](C=C(C)C)NC(=O)OC(C)(C)C)C[C@]2(O)C4(C)C)C(O)C[C@H]2OC[C@@]32OC(C)=O)c1 (stereo partly specified)
- IC50 (MCF7 [1]): 60 pM
- IC50 (A549 [2]): 290 pM
- IC50 (MDR): 18000 pM
- solubility [3]: 82 µg/mL (≈ 70.9 µM)
- IC50 [6]: 450 pM
- IC50 (Breast carcinoma cell): 1600 pM
- IC50 [7]: 900 pM
- solubility [5]: 55 µg/mL (≈ 47.6 µM)
- solubility [8]: 79 µg/mL (≈ 68.3 µM)
- IC50 (NCI/ADR-RES): 19000 pM
- IC50 (MCF7 [9]): 500 pM

Structure (SMILES): CSSCCN1CCN(C(=O)O[C@H]2C(=O)[C@]3(C)C(O)C[C@H]4OC[C@@]4(OC(C)=O)C3[C@H](OC(=O)c3ccccc3)[C@]3(O)C[C@H](OC(=O)[C@H](O)[C@H](C=C(C)C)NC(=O)OC(C)(C)C)C(C)=C2C3(C)C)CC1 (stereo partly specified)
- IC50 (MCF7 [1]): 1000 pM
- IC50 (A549 [2]): 1100 pM

Structure (SMILES): COc1ccc(OC)c(C(=O)O[C@H]2C3[C@](C)(C(=O)[C@H](OC(=O)CCOCCOCCOCCOCCOCCOCCOCCOCCOCCOCCSSC)C4=C(C)[C@@H](OC(=O)[C@H](O)[C@H](C=C(C)C)NC(=O)OC(C)(C)C)C[C@]2(O)C4(C)C)C(O)C[C@H]2OC[C@@]32OC(C)=O)c1 (stereo partly specified)
- solubility [3]: 110 µg/mL (≈ 77.4 µM)
- IC50 (A549 [10]): 1100 pM
- solubility [4]: 97 µg/mL (≈ 68.3 µM)
- solubility [5]: 127 µg/mL (≈ 89.4 µM)
- IC50 (MCF7 [11]): 580 pM

Structure (SMILES): COc1ccc(OC)c(C(=O)O[C@H]2C3[C@](C)(C(=O)[C@H](OC(=O)N4CCN(CCSSC)CC4)C4=C(C)[C@@H](OC(=O)[C@H](O)[C@H](C=C(C)C)NC(=O)OC(C)(C)C)C[C@]2(O)C4(C)C)C(O)C[C@H]2OC[C@@]32OC(C)=O)c1 (stereo partly specified)
- IC50 (MCF7 [1]): 39 pM
- IC50 (A549 [2]): 300 pM
- solubility [3]: 26 µg/mL (≈ 24.4 µM)
- solubility [4]: 26 µg/mL (≈ 24.4 µM)
- solubility [5]: 32 µg/mL (≈ 30.1 µM)

Structure (SMILES): COc1ccc(OC)c(C(=O)O[C@H]2C3[C@](C)(C(=O)[C@H](O)C4=C(C)[C@@H](OC(=O)[C@H](O)[C@H](C=C(C)C)NC(=O)OC(C)(C)C)C[C@]2(O)C4(C)C)C(OC(=O)CCOCCOCCOCCOCCSSC)C[C@H]2OC[C@@]32OC(C)=O)c1 (stereo partly specified)
- solubility [12]: 17 µg/mL (≈ 14.7 µM)
- IC50 (A549 [10]): 1000 pM
- solubility [4]: 11 µg/mL (≈ 9.51 µM)
- solubility [5]: 13 µg/mL (≈ 11.2 µM)
- IC50 (MCF7 [11]): 320 pM
